Measurements as given in ChEMBL document CHEMBL1145516, “Structure-activity relationships for interaction with multidrug resistance protein 2 (ABCC2/MRP2): the role of torsion angle for a series of biphenyl-substituted heterocycles” (Drug Metab Dispos, 2007).

Legend:
MRP2 = experiment: Permeability across dog MDCK cells expressing MRP2; assay type: ADME, cell-based, Canis lupus familiaris; conditions: read-out: permeability
Caco-2 [1] = experiment: Ratio of permeability from basolateral to apical side over apical to basolateral side of human Caco-2 cell membrane at 10 uM; assay type: ADME, cell-based; conditions: caco-2, 10 µM
Summary of the method: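 Caco-2 monolayers seeded at 1x10^5 cells/cm2, grown 21-25 days, TEER >600 Ohm/cm2. Compound at 10 µM in HBSS pH 7.4 added to apical or basal donor side; 2 h at 37°C with shaking. Both sides sampled, quantified by LC/MS/MS.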

Caco-2 [2] = experiment: Ratio of permeability from basolateral to apical side over apical to basolateral side of human Caco-2 cell membrane at 10 uM in presence of MRP2 inhibitor MK571; conditions: caco-2, 10 µM

Q: NC(=O)Nc1cn(-c2ccc(-c3ccc(O)cc3)c(F)c2)nc1C(N)=O was tested. Which Papp (MRP2) did it give?
A: 3 ×10⁻⁶ cm/s

Q: What about the Ratio (Caco-2 [1]) of the same molecule?
A: 1.35

Q: For Cc1cc(O)ccc1-c1ccc(-n2cc(NC(N)=O)c(C(N)=O)n2)cc1C, which Ratio (Caco-2 [2]) is on record?
A: 2.53

Q: And the Papp (MRP2)?
A: 3 ×10⁻⁶ cm/s

Q: What about the Ratio (Caco-2 [1]) of the same molecule?
A: 26.02
